Measured values published in ChEMBL document CHEMBL1127817, “Antitumor agents. 150. 2',3',4',5',5,6,7-substituted 2-phenyl-4-quinolones and related compounds: their synthesis, cytotoxicity, and inhibition of tubulin polymerization” (J Med Chem, 1994).

Assays:
OVCAR-3 = experiment: In vitro inhibition of tumor cell growth of OVCAR-3, ovarian cancer cell line; type: functional; details: Homo sapiens
NCI-H226 = experiment: In vitro inhibition of tumor cell growth of NCI-H226, a non small-cell lung cancer cell line; type: functional; details: Homo sapiens
SK-MEL-5 = experiment: In vitro inhibition of tumor cell growth of SK-Mel-5, melanoma cell line; type: functional; details: Homo sapiens
Tubulin beta chain = Tubulin beta chain (Bos taurus, UniProt Q6B856); experiment: Inhibition of tubulin polymerization; type: functional
Tubulin beta chain, sequence (Q6B856 whole entry): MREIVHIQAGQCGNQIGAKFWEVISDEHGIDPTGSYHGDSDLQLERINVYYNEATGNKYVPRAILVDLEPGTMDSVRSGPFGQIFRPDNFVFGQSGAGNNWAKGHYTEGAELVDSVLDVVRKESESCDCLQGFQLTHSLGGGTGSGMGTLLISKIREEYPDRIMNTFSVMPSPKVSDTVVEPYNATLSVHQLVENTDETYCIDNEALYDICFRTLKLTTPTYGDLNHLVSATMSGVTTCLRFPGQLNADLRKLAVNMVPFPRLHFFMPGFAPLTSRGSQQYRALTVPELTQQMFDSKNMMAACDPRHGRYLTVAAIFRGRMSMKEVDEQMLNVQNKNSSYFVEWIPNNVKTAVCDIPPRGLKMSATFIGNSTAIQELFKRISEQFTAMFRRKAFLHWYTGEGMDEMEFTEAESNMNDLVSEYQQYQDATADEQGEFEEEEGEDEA

SF-295 = experiment: In vitro inhibition of tumor cell growth of SF-295, CNS tumor cell line; type: functional; details: Homo sapiens
DMS-114 = experiment: In vitro inhibition of tumor cell growth of DMS114, a small-cell lung cancer cell line; details: Homo sapiens
HCT-116 = experiment: In vitro inhibition of tumor cell growth of HCT116, colon cancer cell line; type: functional; details: Homo sapiens
Tubulin (Bos taurus) = Tubulin (Bos taurus) (UniProt Q6B856+Q862L2+Q862F3); experiment: Inhibition of colchicine binding to tubulin isolated from bovine brain tissue; type: functional; design: concentration or dose not given beside the values; details: concentration not given here
Summary of the method: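 1.0 μM tubulin incubated with 5.0 μM [3H]colchicine and 5.0 μM test agent; bound colchicine measured by DEAE-cellulose filter technique.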

SF-268 [1] = experiment: In vitro inhibition of tumor cell growth of SF-268, CNS tumor cell line; type: functional; details: Homo sapiens
RXF 393 = experiment: In vitro inhibition of tumor cell growth of RXF-393, renal cancer cell line; type: functional; details: Homo sapiens
KM-20L2 [2] = experiment: In vitro inhibition of tumor cell growth of KM20L2, colon cancer cell line; type: functional; details: Homo sapiens
SF-268 [3] = experiment: In vitro inhibition of tumor cell growth ofSF-268, CNS tumor cell line; type: functional; details: Homo sapiens
KM-20L2 [4] = experiment: Inhibition of in vitro tumor cell growth in KM20L2, colon cancer cell line; type: functional; details: Homo sapiens

Structure (SMILES)	GI50 (OVCAR-3)	GI50 (NCI-H226)	GI50 (SK-MEL-5)	IC50 (Tubulin beta chain)	GI50 (SF-295)	GI50 (DMS-114)	GI50 (HCT-116)	inhibition (Tubulin (Bos taurus))	GI50 (SF-268 [1])	GI50 (RXF 393)	GI50 (KM-20L2 [2])	GI50 (SF-268 [3])	GI50 (KM-20L2 [4])
O=c1cc(-c2ccccc2F)[nH]c2cc3c(cc12)OCO3	81.3 nM	447 nM	20.9 nM	850 nM	55 nM	513 nM	60.3 nM	37%	2290 nM	–	–	–	–
COc1cccc(-c2cc(O)c3cc(OC)ccc3n2)c1	–	347 nM	117 nM	740 nM	151 nM	–	155 nM	13%	229 nM	191 nM	–	–	–
Cc1ccc(-c2cc(O)c3cc4c(cc3n2)OCO4)cc1	427 nM	1580 nM	1740 nM	–	1910 nM	–	676 nM	12%	2190 nM	–	1410 nM	–	–
COc1ccc2nc(-c3ccccc3)cc(O)c2c1	–	–	–	610 nM	–	–	–	11%	–	–	–	–	–
COc1cccc(-c2cc(O)c3cc4c(cc3n2)OCO4)c1	45.7 nM	200 nM	37.1 nM	570 nM	91.2 nM	240 nM	174 nM	–	–	45.7 nM	182 nM	132 nM	–
Oc1cc(-c2ccccc2Cl)nc2cc3c(cc12)OCO3	77.6 nM	263 nM	36.3 nM	890 nM	–	–	87.1 nM	24%	692 nM	–	–	–	–
COc1cc(OC)cc(-c2cc(O)c3cc4c(cc3n2)OCO4)c1	195 nM	219 nM	309 nM	620 nM	257 nM	302 nM	316 nM	31%	708 nM	219 nM	708 nM	–	–
COc1ccc2nc(-c3ccccn3)cc(O)c2c1	> 100000 nM	36300 nM	28200 nM	> 40000 nM	51300 nM	22400 nM	33900 nM	–	24000 nM	2510 nM	35500 nM	–	–
COc1ccc2nc(-c3cccc(N(C)C)c3)cc(O)c2c1	170 nM	372 nM	195 nM	840 nM	204 nM	–	195 nM	18%	603 nM	120 nM	–	–	–
COc1ccccc1-c1cc(O)c2cc3c(cc2n1)OCO3	39800 nM	22900 nM	89100 nM	14000 nM	20900 nM	25100 nM	28200 nM	–	–	15100 nM	–	64600 nM	18600 nM
